Laboratory results taken from PMC11403393 (RSC Advances, 2024).

Target: α-glucosidase (Saccharomyces cerevisiae, UniProt P53341)
Assay: Kinetic study of α-glucosidase inhibition
Format: biochemical
Method in brief: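 Yeast α-glucosidase (0.02 U per well) in 50 mM sodium phosphate, pH 7.0, preincubated with test compound (1.50, 4.00, 8.00 μM, or none) at 37 °C for 15 min. p-Nitrophenyl α-D-glucopyranoside added at 0.1, 0.2, 0.4 or 0.8 mM. A400 followed continuously for 30 min, in triplicate. Analysed by Lineweaver–Burk plot, replot of its slopes against inhibitor concentration, and Dixon plot.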

Sequence of α-glucosidase (P53341 whole entry): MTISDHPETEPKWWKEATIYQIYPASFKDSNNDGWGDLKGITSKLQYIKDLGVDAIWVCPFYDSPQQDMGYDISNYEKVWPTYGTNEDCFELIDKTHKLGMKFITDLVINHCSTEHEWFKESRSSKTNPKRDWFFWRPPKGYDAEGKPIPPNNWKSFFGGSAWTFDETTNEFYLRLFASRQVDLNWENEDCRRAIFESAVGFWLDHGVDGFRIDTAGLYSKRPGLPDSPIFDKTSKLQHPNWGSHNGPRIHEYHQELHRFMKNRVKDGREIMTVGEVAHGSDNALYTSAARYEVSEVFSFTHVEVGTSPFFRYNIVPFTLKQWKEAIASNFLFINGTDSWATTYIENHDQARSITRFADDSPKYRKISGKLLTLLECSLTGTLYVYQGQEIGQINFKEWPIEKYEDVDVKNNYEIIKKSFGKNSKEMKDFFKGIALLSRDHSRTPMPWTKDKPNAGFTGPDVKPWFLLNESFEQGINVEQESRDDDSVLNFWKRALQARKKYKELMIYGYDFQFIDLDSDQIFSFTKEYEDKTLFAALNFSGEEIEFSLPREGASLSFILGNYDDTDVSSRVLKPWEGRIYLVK

O=C(Nc1cccc(Cl)c1)Nc1ccccc1N=Cc1cc(Cl)ccc1O [Compound 5h, 1-(2-{[(5-Chloro-2-hydroxybenzylidene)amino]}phenyl)-3-(3-chlorophenyl)urea]
Effect on Km of the enzyme: increases Km
Effect on Vmax of the enzyme: remains constant
Mode (type) of inhibition: competitive mode of inhibition
